According to ChEMBL document CHEMBL4765345, “Design, synthesis, and biological evaluation of dual targeting inhibitors of histone deacetylase 6/8 and bromodomain BRPF1” (Eur J Med Chem, 2020):

Legend:
[1] = target: T1, Peregrin (Homo sapiens, UniProt P55201); experiment: Binding affinity to BRPF1 (unknown origin) by Isothermal titration calorimetry; conditions: read-out: Kd
T1 sequence (P55201 whole entry): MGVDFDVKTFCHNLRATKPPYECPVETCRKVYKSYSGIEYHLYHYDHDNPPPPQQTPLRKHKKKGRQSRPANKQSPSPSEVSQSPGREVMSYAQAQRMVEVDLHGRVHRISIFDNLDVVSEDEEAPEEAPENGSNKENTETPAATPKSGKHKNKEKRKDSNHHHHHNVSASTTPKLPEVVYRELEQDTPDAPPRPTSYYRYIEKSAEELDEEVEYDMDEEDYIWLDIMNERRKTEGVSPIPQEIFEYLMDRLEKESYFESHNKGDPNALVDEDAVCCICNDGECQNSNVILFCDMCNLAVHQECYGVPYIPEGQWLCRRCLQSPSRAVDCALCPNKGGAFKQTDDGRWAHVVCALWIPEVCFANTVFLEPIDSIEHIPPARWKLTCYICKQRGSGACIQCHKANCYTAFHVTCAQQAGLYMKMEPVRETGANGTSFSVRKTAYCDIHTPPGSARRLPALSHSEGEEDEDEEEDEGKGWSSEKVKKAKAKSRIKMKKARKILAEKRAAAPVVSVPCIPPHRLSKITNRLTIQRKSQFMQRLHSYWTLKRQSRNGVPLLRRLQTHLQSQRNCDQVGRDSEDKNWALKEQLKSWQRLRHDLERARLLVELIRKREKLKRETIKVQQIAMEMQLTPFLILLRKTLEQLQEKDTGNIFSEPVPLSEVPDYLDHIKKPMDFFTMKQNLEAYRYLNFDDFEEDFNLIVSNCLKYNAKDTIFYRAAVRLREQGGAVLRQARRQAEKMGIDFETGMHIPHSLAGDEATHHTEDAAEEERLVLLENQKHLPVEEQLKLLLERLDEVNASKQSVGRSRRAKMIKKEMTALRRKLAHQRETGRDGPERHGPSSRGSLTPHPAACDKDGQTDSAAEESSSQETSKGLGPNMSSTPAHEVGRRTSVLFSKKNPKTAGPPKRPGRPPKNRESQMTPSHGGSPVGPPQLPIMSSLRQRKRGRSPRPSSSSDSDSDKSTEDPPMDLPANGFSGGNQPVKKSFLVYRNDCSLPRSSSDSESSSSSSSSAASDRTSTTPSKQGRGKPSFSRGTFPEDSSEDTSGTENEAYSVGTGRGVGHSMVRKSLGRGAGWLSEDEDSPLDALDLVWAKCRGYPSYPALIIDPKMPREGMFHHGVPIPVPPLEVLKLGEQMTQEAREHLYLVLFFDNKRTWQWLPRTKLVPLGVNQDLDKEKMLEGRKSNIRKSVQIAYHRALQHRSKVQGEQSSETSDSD
Method in brief: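 Isothermal titration calorimetry with recombinant BRPF1 (200–400 μM) in the injection syringe titrated into ligand (20–40 μM) in the sample cell. Kd was fitted from the titrations and reported with its P99 interval.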

[2] = test system: THP-1; experiment: Antiproliferative activity against human THP-1 assessed as reduction in cell growth at 100 uM by CellTiter-non radioactive cell proliferation assay; type: functional

With `COc1ccc(C(=O)NO)cc1S(=O)(=O)Nc1ccc2c(c1)cc(C)c(=O)n2C` the Kd [1] was 67 nM and the inhibition at 100 µM [2] was 43%.
